Assay [1] deals with HL-60. In words: Induction of apoptosis in human HL60 cells assessed as DNA fragmentation at 12.5 uM after 24 hrs by agarose gel electrophoresis. The format is functional, cell-based. Summed up:
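HL-60 cells treated with 12.5 µM compound for 24 h; DNA extracted and laddering resolved by agarose gel electrophoresis against a 100 bp marker; representative of three independent experiments.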

Assay [2] is described as follows: Cytotoxicity against human HF19 cells assessed as cell viability after 24 hrs by MTT assay. The format is cell-based. The conditions noted are these: HF19, 24 h. In outline: (§1)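 Cells exposed to compounds at 3.125 to 50 µM for 24 h; proliferation read by MTT assay; IC50 (µM) reported. Panel: leukemia lines HL-60, U937, THP-1, Jurkat; stomach KATO III; colon HCT-15; hepatoma HepG2; normal skin fibroblasts NB1RGB and HF-19.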
For orientation: Tetrazolium assays rely on reduction of a dye to a coloured formazan, in cell work by metabolically active cells.

The nature of assay [3]: Cytotoxicity against human NB1RGB cells assessed as cell viability after 24 hrs by MTT assay. The format is cell-based. In outline:
as §1

Another assay relates to HepG2. In words: Cytotoxicity against human HepG2 cells assessed as cell viability after 24 hrs by MTT assay. In kind it is functional, cell-based. The conditions noted are these: HepG2, 24 h. In outline: as §1
For the next assay, the system named is HCT-15. Put plainly: Cytotoxicity against human HCT15 cells assessed as cell viability after 24 hrs by MTT assay. In kind it is functional, cell-based. The conditions noted are these: HCT-15, 24 h. In outline:
as §1

Assay [4] in a line: Cytotoxicity against human KATO III cells assessed as cell viability after 24 hrs by MTT assay. The format is functional, cell-based. In outline: as §1
A further assay deals with Jurkat. Put plainly: Cytotoxicity against human Jurkat cells assessed as cell viability after 24 hrs by MTT assay. In kind it is functional, cell-based. In outline: as §1
Another assay relates to THP-1. Put plainly: Cytotoxicity against human THP1 cells assessed as cell viability after 24 hrs by MTT assay. In kind it is functional, cell-based. The conditions noted are these: THP-1, 24 h. Summed up: as §1
For another assay, the system named is U-937. In words: Cytotoxicity against human U937 cells assessed as cell viability after 24 hrs by MTT assay. The format is functional, cell-based. The conditions noted are these: U-937, 24 h. Summed up: as §1
For assay [5], the system named is HL-60. In words: Cytotoxicity against human HL60 cells assessed as cell viability after 24 hrs by MTT assay. In kind it is functional, cell-based. The conditions noted are these: HL-60, 24 h. Summed up:
as §1

Assay [6] deals with HL-60. Put plainly: Induction of apoptosis in human HL60 cells assessed as chromatin condensation at 12.5 uM after 24 hrs by Hoechst 33258 staining-based fluorescent microscopy. In kind it is functional, cell-based. In outline: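 Nuclear morphology: HL-60 cells treated 24 h with 12.5 µM compound, stained with Hoechst 33258, and viewed by fluorescence microscopy at ×400; representative of three independent experiments.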

The test system of assay [7] is HL-60. Put plainly: Induction of apoptosis in human HL60 cells assessed as DNA fragmentation at 12.5 uM after 24 hrs by agarose gel electrophoresis in presence of caspase inhibitior Z-VAD-FMK and Z-DEVD-FMK. The format is functional, cell-based. Summed up: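 HL-60 cells pretreated 1 h with 50 µM caspase inhibitor (z-VAD-FMK, broad; z-DEVD-FMK, caspase-3), then given 12.5 µM compound for 24 h; DNA fragmentation by agarose gel electrophoresis; representative of three independent experiments.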

In assay [8] the test system is HL-60. In words: Induction of apoptosis in human HL60 cells assessed as activation of caspase 3 at 12.5 uM by Western blot analysis. The format is functional, cell-based. The conditions noted are these: TDE = time-dependent effect. In outline: (§2)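 HL-60 cells given 12.5 µM compound for 6–24 h, then lysed; caspase-3 and PARP (cleavage) probed by Western blot with β-actin as loading control; representative of three independent experiments.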

Assay [9] deals with HL-60. In words: Induction of apoptosis in human HL60 cells assessed as PARP cleavage at 12.5 uM by Western blot analysis. In kind it is functional, cell-based. Conditions: TDE = time-dependent effect. In outline: as §2
For orientation: In western blotting, separated proteins are transferred to a membrane and probed.

Assay [10] deals with HL-60. Put plainly: Induction of apoptosis in human HL60 cells assessed as DNA fragmentation at 12.5 uM by agarose gel electrophoresis. In kind it is functional, cell-based. Conditions: TDE = time-dependent effect. Summed up: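 Time course: HL-60 cells exposed to 12.5 µM compound for 6–24 h; DNA fragmentation assessed by agarose gel electrophoresis; representative of three independent experiments.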

pIC50: −log10 of the molar value. The source made the active and inactive calls. The calls are words filed in the database; no cut-off is given here. A value given as a limit tells only on which side of the number the result lay.

Broadly, the pIC50 is the negative decadic logarithm of the IC50, by convention in mol/L. In the case of `CCCC(=O)c1c2c(c3oc(=O)cc(CCC)c3c1O)C=CC(C)(C)O2`, in the assay on HL-60 [1], the result was inactive. Besides, the pIC50 (in [2]; in assay [3]; in the assay with HepG2; with HCT-15; in assay [4]; in the assay with Jurkat) was below 4.30 throughout. Also, the pIC50 with THP-1 is below 4.30; in the assay on U-937, 4.32; with HL-60 [5], 4.43.
For the molecule `CCC(C)C(=O)c1c(O)c2c(c3c([C@@H](O)CC)cc(=O)oc13)OC(C(C)(C)O)C2` (some centres not stated), the outcome in the assay with HL-60 [1] was inactive. The pIC50 (in [2]; in assay [3]; with HepG2; in the assay with HCT-15; in assay [4]; in the assay with Jurkat) was below 4.30 in each case. The pIC50 in the assay with THP-1 was 4.39; with U-937, 4.48; with HL-60 [5], 4.54.
As for `CCC(C)C(=O)c1c(O)c(CC=C(C)C)c(O)c2c([C@@H](O)CC)cc(=O)oc12` (some centres not stated), the outcome with HL-60 [6] and with HL-60 [1] was Active. The pIC50 in assay [2] was below 4.30; in assay [3], below 4.30; in the assay on HepG2, below 4.30; in the assay with HCT-15, below 4.30; in [4], 4.62; with Jurkat, 4.53. The pIC50 in the assay on THP-1 is 5.03; in the assay with U-937, 4.73; with HL-60 [5] it was 4.86.
`O=c1cc(-c2ccc(O)c(-c3c(O)cc(O)c4c(=O)cc(-c5ccc(O)cc5)oc34)c2)oc2cc(O)cc(O)c12` [AMENTOFLAVONE]: in the assay with HL-60 [1], the outcome was inactive. The pIC50 (in assay [2]; in assay [3]; in the assay with HepG2; in the assay with HCT-15; in [4]; in the assay on Jurkat) was below 4.30 each time. Further, the pIC50 with THP-1, with U-937 and in the assay with HL-60 [5] was below 4.30 in each case.
Take `O=c1cc(-c2ccc(O)cc2)oc2cc(O)c([C@@H]3O[C@H](CO)[C@@H](O)[C@H](O)[C@H]3O)c(O)c12` [ISOVITEXIN]: the result in the assay on HL-60 [1] was inactive. For the same molecule, the negative-log IC50 (pIC50) (in assay [2]; in assay [3]; with HepG2; in the assay on HCT-15; in [4]; in the assay on Jurkat) was below 4.30 throughout. The pIC50 in the assay on THP-1, in the assay on U-937 and in the assay with HL-60 [5] was below 4.30 in each case.
Take `CCCC(=O)c1c(O)c(C/C=C(\C)CCC=C(C)C)c(O)c2c([C@@H](O)CC)cc(=O)oc12` [KAYEASSAMIN A]: in the assay with HL-60 [7], the result was inactive. For the same molecule, the Activity result in the assay with HL-60 [8], in the assay with HL-60 [9] and in the assay on HL-60 [10] was “tde” each time. For the same molecule, the outcome in the assay on HL-60 [6] and with HL-60 [1] was Active. The pIC50 was below 4.30 in assay [2]; below 4.30 in assay [3]; below 4.30 in the assay with HepG2; below 4.30 in the assay with HCT-15; 4.92 in assay [4]; 4.70 with Jurkat. In addition, the figures for the pIC50 with THP-1, in the assay on U-937 and in the assay on HL-60 [5] were 4.78, 4.70 and 4.93, respectively.
With `CCC(C)C(=O)c1c(O)c(C/C=C(\C)CCC=C(C)C)c(O)c2c([C@@H](O)CC)cc(=O)oc12` (some centres not stated) [SURANGIN C], the outcome in the assay with HL-60 [6] and in the assay with HL-60 [1] was Active. The pIC50 is below 4.30 in [2]; below 4.30 in assay [3]; below 4.30 with HepG2; below 4.30 with HCT-15; 4.97 in assay [4]; 4.64 in the assay on Jurkat. In addition, the results for the pIC50 with THP-1, in the assay with U-937 and with HL-60 [5] were 4.67, 4.56 and 4.88, respectively.

The values are drawn from ChEMBL document CHEMBL2311482, “Antiproliferative and apoptotic effects of compounds from the flower of Mammea siamensis (Miq.) T. Anders. on human cancer cell lines” (Bioorg Med Chem Lett, 2013).
